In ChEMBL document CHEMBL1157559, “Synthesis and biological evaluation of novel pyrazolyl-2,4-thiazolidinediones as anti-inflammatory and neuroprotective agents” (Bioorg Med Chem, 2010):
Active and inactive are the calls of the source. The rule behind the calls is not given here.

Legend:
[1] = tested on: SH-SY5Y; assay: Neuroprotective activity in human SH-SY5Y cells assessed as inhibition of H2O2-induced cytotoxicity after 72 hrs by LDH assay; format: functional, cell-based
Procedure, shortened: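 SH-SY5Y cells plated in DMEM-F12 with 5% FBS. After 24 h, medium replaced with medium containing H2O2 (500 µM in methods, 250 µM in figure legend), and compound added directly at that time. Cell death measured by LDH release 72 h later.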

[2] = tested on: Rattus norvegicus; assay: Antiinflammatory activity in Wistar albino rat acute inflammatory model assessed as inhibition of formalin-induced paw edema at 20 mg/kg, po administered 1 hr before formalin challenge measured after 1 hr by plethysmometer relative to control; format: functional; set-up: scale not given: the % may be the effect or the level left
Procedure, shortened: (§1)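 Male Wistar rats, 180–200 g, groups of five. Test compound 20 mg/kg po; 1 h later 0.1 mL 2% formalin injected subplantar into left hind paw under light ether anesthesia. Paw volume by water plethysmometer at 0 and 1, 2, 3, 4 h after formalin. % inhibition = (Vt−V0)control minus (Vt−V0)treated, divided by (Vt−V0)control ×100. Mean ± SEM, ANOVA with Student–Newman–Keuls.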

[3] = tested on: Rattus norvegicus; assay: Antiinflammatory activity in Wistar albino rat acute inflammatory model assessed as inhibition of formalin-induced paw edema at 20 mg/kg, po administered 1 hr before formalin challenge measured after 3 hrs by plethysmometer relative to control; format: functional; set-up: scale not given: the % may be the effect or the level left; procedure, shortened: as §1
[4] = tested on: Rattus norvegicus; assay: Antiinflammatory activity in Wistar albino rat acute inflammatory model assessed as inhibition of formalin-induced paw edema at 20 mg/kg, po administered 1 hr before formalin challenge measured after 4 hrs by plethysmometer relative to control; format: functional; set-up: scale not given: the % may be the effect or the level left; procedure, shortened: as §1
[5] = tested on: Rattus norvegicus; assay: Gastrointestinal toxicity in Wistar albino rat assessed as hyperemia at 100 mg/kg/day, po administered twice daily for 3 days; format: organism-based; set-up: route oral; conditions: in vivo, 72 h
Procedure, shortened: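 Male rats 180–200 g, groups of five, fasted 12 h with water available. Compounds given orally as two equal doses at 0 and 12 h, 100 mg/kg per day, for three successive days; vehicle control 1% gum acacia. Rats killed 6 h after last dose. Stomach opened along greater curvature, washed with cold saline and inspected under 3× lens for hyperemia, hemorrhage, erosions or ulcers.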

[6] = Acute toxicity in po dosed Swiss albino mouse after 24 hrs; format: organism-based; conditions: in vivo, read-out: ALD50
Procedure, shortened: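 Four groups of five Swiss albino mice (20–30 g), fasted 24 h beforehand, given compounds orally at graded doses of 0–300 mg/kg. Mortality recorded at each dose level after 24 h to estimate the acute lethal dose (ALD50).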

[7] = tested on: Rattus norvegicus; assay: Antiinflammatory activity in po dosed Wistar albino rat acute inflammatory model assessed as inhibition of formalin-induced paw edema administered 1 hr before formalin challenge measured after 3 hrs by plethysmometer; format: functional
Procedure, shortened: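 Rats dosed orally at 5, 10, 20, 40 and 50 mg/kg body weight. Edema volume inhibition measured 3 h after subplantar formalin (2%, 0.1 mL), and ED50 determined from these doses.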

[8] = tested on: THP-1; assay: Cytotoxicity against LPS and IFN-gamma-stimulated human THP1 cells after 24 hrs; format: functional, cell-based; conditions: THP-1, 24 h
Procedure, shortened: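 THP-1 cells, 24-well, in DMEM-F12 with 5% FBS. Compound or DMSO added 15 min before LPS 0.5 µg/mL plus IFN-γ 150 U/mL. After 24 h, LDH release (fraction of Triton-lysed value, OD 490) and MTT were read. EC50 taken from curves of at least three independent experiments; the lower of the two assay values was reported.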

SMILES: O=C1NC(=O)/C(=C/c2cn(-c3ccc([N+](=O)[O-])cc3)nc2-c2ccc(Cl)cc2)S1
- inhibition [1]: inactive
- Activity [2]: 24%
- Activity [3]: 68%
- Activity [4]: 68%
- Activity [5]: Non-toxic
- LD50 at 24 h [6]: > 300 mg/kg
- ED50 [7]: 15.2 mg/kg
- EC50 [8]: > 100 µM
